A1 apoptosis 2 = compounds inhibiting A1, read as caspase activation; MEF A1-2A-BIM cells, caspase-Glo luminescence, 3 h; percent of clofoctol response, DMSO zero; caspase activation, % (concentration not given with the values); 24,000 tested, under 10 active; in the data active = caspase activation above about 5.9%; inconclusive = no clear call, values can overlap the other calls; inactive = below about 2.2%
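System: mouse embryonic fibroblasts co-expressing A1 and BIM (A1-2A-BIM), primed for A1 dependence; amount: 2500 cells/well; doses: 50 nL pinned compound; schedule: cells settled overnight, compound exposure 3 h at 37 °C, 5% CO2; detection: Caspase-Glo 3/7 luminescence, 1 h at room temperature; read-out: Caspase-3/7 activation, seen as rise in luminescence signal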
T cruzi HTS = blocks T. cruzi growth inside host cells; intracellular Trypanosoma cruzi in host cells, plate reader; activity score (inhibition), % at 5.01 µM; 4.9% of 22,000 active; in the data active = activity score above about 55%; inconclusive = no clear call, values can overlap the other calls;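 note: parasites and compound incubated about four days before reading; 0% = median of neutral control wells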
INS-1E ATP HTS = preserves ATP levels in cytokine-treated INS-1E cells; 0.1% of 20,000 active; protection from cytokine-induced ATP loss, % at 10 µM; INS-1E cytokine-induced death, ATP luminescence, 48 h; normalised: neutral wells 0, positive control 100; AID 488910;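 active = mean replicate protection from cytokine-induced ATP loss at least 50% and at least 75% of replicates each reaching 50%; inconclusive = meets only one of the two criteria, mean or replicate share; inactive = fails both the mean and replicate share criteria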
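Assay system: INS-1E rat insulinoma cells. Amount: 8000 cells per well. Medium: phenol-red-free RPMI with 5% fetal bovine serum. Reagent: IL-1β, TNF-α and IFN-γ cytokine mix. Doses: one compound concentration, pin transfer. Schedule: 48 h co-treatment, 10 min post-lysis read. Detection: CellTiter-Glo luminescence measuring cellular ATP.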
* hit, by the source's call; ? = inconclusive; / = no result given. Shown is part of a subset that was picked to be rich in hits.

SMILES	A1 apoptosis 2	T cruzi HTS	INS-1E ATP HTS
C[C@H]1CN([C@@H](C)CO)C(=O)c2cc(NS(=O)(=O)c3ccc(F)cc3)ccc2O[C@H]1CN(C)C(=O)Nc1ccc(F)cc1	/	5	/
C[C@@H]1CCCCO[C@@H](CN(C)C(=O)Nc2cccc3ccccc23)[C@@H](C)CN([C@H](C)CO)C(=O)c2cc(NC(=O)CCCCCC(=O)Nc3ccccc3N)ccc2O1	2	-37	-10
COc1ccc(NC(=O)Nc2ccc3c(c2)C(=O)N([C@H](C)CO)C[C@H](C)[C@@H](CN(C)Cc2ccncc2)OCCCC[C@H](C)O3)cc1	0	/	/
COc1ccc(CN(C)C[C@@H]2Oc3c(NC(=O)c4ccncc4)cccc3C(=O)N([C@@H](C)CO)C[C@H]2C)cc1	-1	79*	2
C[C@@H]1CN([C@@H](C)CO)C(=O)c2cccc(NC(=O)c3ccc(-c4nccs4)cc3)c2O[C@@H]1CN(C)Cc1ccc(C(=O)Nc2ccccc2N)cc1	0	75*	?
C[C@H](CO)N1C[C@H](C)[C@H](CN(C)Cc2ccc(C(=O)Nc3ccccc3N)cc2)Oc2c(NC(=O)NC3CCCCC3)cccc2C1=O	-1	58*	-9
C[C@H]1CN([C@@H](C)CO)C(=O)Cc2cc(NC(=O)Cc3ccccc3)ccc2O[C@H]1CN(C)Cc1ccc(C(=O)Nc2ccccc2N)cc1	1	/	/
C=CCN1C(=O)[C@@]2(Cc3ccccc3)N=C(c3ccc(OCCCO)cc3)O[C@H]2c2ccccc21	0	/	/
C[C@@H]1CCCCO[C@@H](CN(C)C(=O)CCC(F)(F)F)[C@H](C)CN([C@H](C)CO)C(=O)c2cc(NS(=O)(=O)c3ccccc3)ccc2O1	0	/	/
C[C@H]1CN([C@@H](C)CO)C(=O)Cc2cc(NC(=O)CCCCCC(=O)Nc3ccccc3N)ccc2O[C@H]1CN(C)S(C)(=O)=O	2	/	/
C[C@@H]1CCCCO[C@@H](CN(C)S(=O)(=O)c2ccc(Cl)cc2)[C@@H](C)CN([C@H](C)CO)C(=O)c2cc(NC(=O)CCCN(C)C)ccc2O1	0	-10	2
C[C@H]1CN([C@@H](C)CO)C(=O)c2cc(NS(=O)(=O)c3cn(C)cn3)ccc2O[C@H]1CN(C)Cc1ccc(Cl)c(Cl)c1	/	-2	/
Cc1noc(C)c1S(=O)(=O)Nc1ccc2c(c1)CC(=O)N([C@@H](C)CO)C[C@H](C)[C@H](CN(C)Cc1ccc(C(F)(F)F)cc1)O2	/	41	2
C[C@@H]1CCCCO[C@@H](CN(C)C(=O)Nc2ccc(C(F)(F)F)cc2)[C@@H](C)CN([C@H](C)CO)C(=O)c2cc(NC(=O)Nc3ccccc3)ccc2O1	0	64*	-6
C[C@@H]1CN([C@@H](C)CO)C(=O)c2cccc(NS(=O)(=O)c3ccccc3)c2O[C@@H]1CN(C)CC1CC1	0	57*	10
C[C@H](CO)N1C[C@H](C)[C@H](CN(C)Cc2ccc(C(=O)O)cc2)Oc2ccc(NC(=O)Nc3cccc4ccccc34)cc2CC1=O	0	2	5
COc1ccc(S(=O)(=O)N(C)C[C@@H]2Oc3c(NC(=O)Nc4ccc(C(F)(F)F)cc4)cccc3C(=O)N([C@H](C)CO)C[C@H]2C)cc1	/	40	-17
Cc1noc(C)c1S(=O)(=O)N(C)C[C@H]1Oc2ccc(NC(=O)CCC(F)(F)F)cc2CC(=O)N([C@@H](C)CO)C[C@H]1C	/	-1	1
COc1ccc(S(=O)(=O)Nc2ccc3c(c2)CC(=O)N([C@@H](C)CO)C[C@@H](C)[C@@H](CN(C)S(=O)(=O)c2ccc(C)cc2)O3)cc1	/	63*	7
C[C@H]1CN([C@@H](C)CO)C(=O)c2cccc(NC(=O)c3nc4ccccc4s3)c2O[C@@H]1CN(C)Cc1ccc(-c2ccccc2)cc1	-1	73*	-18
C[C@H](CO)N1C[C@H](C)[C@H](CN(C)Cc2ccc3c(c2)OCO3)Oc2ccc(NC(=O)Cc3ccccc3)cc2C1=O	/	-11	-7
C[C@H](CO)N1C[C@H](C)[C@H](CN(C)Cc2ccc(Cl)c(Cl)c2)Oc2c(NC(=O)Nc3ccc(F)cc3)cccc2C1=O	/	0	-11
C[C@@H]1CN([C@@H](C)CO)C(=O)c2cc(NS(=O)(=O)c3ccc(Cl)cc3)ccc2O[C@@H]1CN(C)Cc1ccc(Cl)c(Cl)c1	0	58*	-15
C[C@H]1CN([C@@H](C)CO)C(=O)c2cccc(NC(=O)c3nc4ccccc4s3)c2O[C@@H]1CN(C)S(=O)(=O)c1ccccc1	/	73*	-13
CNC[C@@H]1OCCCC[C@@H](C)Oc2ccc(NS(=O)(=O)c3c(C)noc3C)cc2C(=O)N([C@H](C)CO)C[C@@H]1C	-1	-18	-3
SMILES	A1 apoptosis 2	T cruzi HTS	INS-1E ATP HTS
Cc1cccc(S(=O)(=O)N(C)C[C@H]2OCc3cn(nn3)CCCC(=O)N([C@@H](C)CO)C[C@@H]2C)c1	/	-2	/
COc1ccc(S(=O)(=O)N(C)C[C@@H]2OCCCC[C@H](C)Oc3ccc(NS(=O)(=O)c4cccs4)cc3C(=O)N([C@@H](C)CO)C[C@H]2C)cc1	-1	/	/
C[C@H]1CN([C@@H](C)CO)C(=O)Cc2cc(NC(=O)Nc3cccc4ccccc34)ccc2O[C@H]1CN(C)Cc1ccc(-c2ccccc2)cc1	/	4	-45
C[C@H]1CCCCO[C@H](CN(C)S(=O)(=O)c2cn(C)cn2)[C@@H](C)CN([C@@H](C)CO)C(=O)c2cc(NC(=O)Nc3ccc(C(F)(F)F)cc3)ccc2O1	-1	/	/
COc1ccc([Si](C)(C)[C@@H]2[C@@H](CCO)O[C@]3(C(=O)N(C)c4c(Br)cc(C)cc43)[C@H]2C)cc1	44*	/	/
O=C(CCCCCC(=O)N/N=C/c1ccc(O)c2ccccc12)NO	0	5	57*
Cc1ccc(S(=O)(=O)N(C)C[C@@H]2OCCCC[C@H](C)Oc3ccc(NC(=O)Nc4ccc(C(F)(F)F)cc4)cc3C(=O)N([C@@H](C)CO)C[C@@H]2C)cc1	-2	/	/
COc1ccc(NC(=O)N(C)C[C@H]2Oc3ccc(NS(=O)(=O)c4ccc(C)cc4)cc3CC(=O)N([C@@H](C)CO)C[C@H]2C)cc1	-1	-3	2
C[C@H](CO)N1C[C@H](C)[C@H](CN(C)CC2CCCCC2)Oc2ccc(NC(=O)CCCN(C)C)cc2C1=O	/	-6	2
C[C@@H]1CN([C@H](C)CO)C(=O)Cc2cc(NC(=O)CCC(F)(F)F)ccc2O[C@@H]1CN(C)Cc1ccc(Oc2ccccc2)cc1	1	63*	-72
COc1ccc(S(=O)(=O)N(C)C[C@@H]2Oc3ccc(NC(=O)Nc4ccc(C(F)(F)F)cc4)cc3CC(=O)N([C@@H](C)CO)C[C@H]2C)cc1	0	/	/
Cc1noc(C)c1S(=O)(=O)Nc1ccc2c(c1)C(=O)N([C@H](C)CO)C[C@H](C)[C@@H](CN(C)Cc1ccc(Cl)c(Cl)c1)O2	/	63*	-10
C[C@H](CO)N1C[C@H](C)[C@@H](CN(C)S(=O)(=O)c2ccc(Cl)cc2)Oc2c(NC(=O)c3ccc(-c4nccs4)cc3)cccc2C1=O	/	30	2
C[C@@H]1CN([C@@H](C)CO)C(=O)c2cccc(NC(=O)c3nc4ccccc4s3)c2O[C@@H]1CN(C)Cc1ccc(C(=O)Nc2ccccc2N)cc1	/	?	30
C[C@H](CO)N1C[C@H](C)[C@@H](CN(C)Cc2ccc(-c3ccccc3)cc2)OCc2cnnn2CCCC1=O	/	65*	/

Source: PubChem BioAssay
